Results: ChEMBL document CHEMBL4396889, “From Inhibition to Degradation: Targeting the Antiapoptotic Protein Myeloid Cell Leukemia 1 (MCL1)” (J Med Chem, 2019)
Activity calls are given as the source filed them. No cut-off for these calls is given here.

Tests used:
[1] = target: T1, Protein cereblon/Induced myeloid leukemia cell differentiation protein Mcl-1 (Homo sapiens) (UniProt Q07820+Q96SW2); experiment: Protac activity at Cereblon/MCL1 long isoform in wild type human OPM2 cells at 250 nM after 48 hrs by immunoblot analysis relative to control; format: cell-based
In short: (§1)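 OPM2 multiple myeloma cells, wild type or CRBN-knockout, were treated for 48 h with degrader or DMSO vehicle. MCL1 long and short isoforms were detected by immunoblot and levels compared with DMSO controls.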

[2] = target: T1, Protein cereblon/Induced myeloid leukemia cell differentiation protein Mcl-1 (Homo sapiens); experiment: Protac activity at Cereblon/MCL1 short isoform in wild type human OPM2 cells assessed as MCL1 short isoform abundance at 100 nM after 48 hrs by immunoblot analysis relative to control; format: cell-based
In short: (§2)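 OPM2 wild-type cells, run alongside the CRBN-/- line, were treated for 48 h with compound or DMSO. The MCL1 long and short isoforms were then measured by immunoblot against the DMSO control.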

[3] = target: T2, Induced myeloid leukemia cell differentiation protein Mcl-1 (Homo sapiens, UniProt Q07820); experiment: Induction of MCL1 long isoform degradation in CRBN-/- human OPM2 cells assessed as protein abundance at 500 nM after 48 hrs by immunoblot analysis relative to control; format: cell-based; in short: as §1
[4] = target: T1, Protein cereblon/Induced myeloid leukemia cell differentiation protein Mcl-1 (Homo sapiens); experiment: Protac activity at Cereblon/MCL1 long isoform in human OPM2 cells assessed as MCL1 long isoform abundance at 100 nM after 24 hrs by immunoblot analysis relative to control; format: cell-based
[5] = target: T1, Protein cereblon/Induced myeloid leukemia cell differentiation protein Mcl-1 (Homo sapiens); experiment: Protac activity at N-terminal His-tagged human MCL1 expressed in Escherichia coli/Cereblon in human OPM2 cell lysate assessed as ternary complex formation at 500 nM incubated for 4 hrs followed by cell lysate addition after overnight incubation by SDS-PAGE/immunoblot analysis
[6] = target: T1, Protein cereblon/Induced myeloid leukemia cell differentiation protein Mcl-1 (Homo sapiens); experiment: Protac activity at Cereblon/MCL1 long isoform in human MM1S cells assessed as MCL1 long isoform level at 300 nM pre-incubated for 72 hrs followed by cycloheximide addition and measured after 30 mins by immunoblot analysis (reference value: 96%); format: cell-based
In short: (§3)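 Cycloheximide chase: cells were treated for 72 h with DMSO or degrader, with cycloheximide added for the final 30, 60 or 120 min. OPM2 and MM1.S cells were used, and wild-type OPM2 was compared with OPM2 CRBN-/- at 60 and 120 min. MCL1 was detected by immunoblot.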

[7] = target: T1, Protein cereblon/Induced myeloid leukemia cell differentiation protein Mcl-1 (Homo sapiens); experiment: Protac activity at Cereblon/MCL1 short isoform in wild type human OPM2 cells assessed as MCL1 short isoform abundance at 500 nM after 48 hrs by immunoblot analysis relative to control; format: cell-based; in short: as §2
[8] = target: T1, Protein cereblon/Induced myeloid leukemia cell differentiation protein Mcl-1 (Homo sapiens); experiment: Protac activity at Cereblon/MCL1 short isoform in human OPM2 cells assessed as MCL1 short isoform abundance at 100 nM after 24 hrs by immunoblot analysis relative to control; format: cell-based
[9] = target: T1, Protein cereblon/Induced myeloid leukemia cell differentiation protein Mcl-1 (Homo sapiens); experiment: Protac activity at Cereblon/MCL1 in human OPM2 cell lysate assessed as induction of MCL1 polyubiquitination incubated for 3 hrs by SDS-PAGE/immunoblot analysis; format: subcellular
In short: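 In vitro ubiquitinylation reactions; the target (MCL1 or BRD4) was then immunoprecipitated and the immunoprecipitate immunoblotted for ubiquitin.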

[10] = target: T1, Protein cereblon/Induced myeloid leukemia cell differentiation protein Mcl-1 (Homo sapiens); experiment: Protac activity at Cereblon/MCL1 short isoform in human OPM2 cells assessed as MCL1 short isoform level at 300 nM pre-incubated for 72 hrs followed by cycloheximide addition and measured after 30 mins by immunoblot analysis (reference value: 100%); format: cell-based
In short: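 OPM2 or MM1.S cells were treated for 72 h with compound or DMSO. Cycloheximide was added for the final 30, 60 or 120 min. MCL1 was read by immunoblot and compared with DMSO-treated cells as a normal-turnover reference.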

[11] = target: T1, Protein cereblon/Induced myeloid leukemia cell differentiation protein Mcl-1 (Homo sapiens); experiment: Protac activity at Cereblon/MCL1 long isoform in wild type human OPM2 cells assessed as MCL1 long isoform level at 300 nM pre-incubated for 72 hrs followed by cycloheximide addition and measured after 60 mins by immunoblot analysis (reference value: 84%); format: cell-based; in short: as §3
[12] = target: T1, Protein cereblon/Induced myeloid leukemia cell differentiation protein Mcl-1 (Homo sapiens); experiment: Protac activity at Cereblon/MCL1 long isoform in human OPM2 cells assessed as MCL1 long isoform abundance at 500 nM after 24 hrs by immunoblot analysis relative to control; format: cell-based
OPM-2 [13] = experiment: Induction of apoptosis in wild type human OPM2 cells assessed as cleaved caspase-3 at 50 nM after 24 hrs in presence of 1% FBS by immunoblot analysis (reference value: 95%); format: functional
[14] = target: T2, Induced myeloid leukemia cell differentiation protein Mcl-1; experiment: Induction of MCL1 short isoform degradation in CRBN-/- human OPM2 cells assessed as protein abundance at 50 nM after 48 hrs by immunoblot analysis relative to control; format: cell-based; in short: as §1
[15] = target: T2, Induced myeloid leukemia cell differentiation protein Mcl-1; experiment: Induction of MCL1 long isoform degradation in CRBN-/- human OPM2 cells assessed as protein abundance at 300 nM pre-incubated for 72 hrs followed by cycloheximide addition and measured after 120 mins by immunoblot analysis (reference value: 37%); format: cell-based; in short: as §3
[16] = target: T1, Protein cereblon/Induced myeloid leukemia cell differentiation protein Mcl-1 (Homo sapiens); experiment: Protac activity at Cereblon/MCL1 long isoform in wild type human OPM2 cells assessed as protein abundance at 50 nM after 48 hrs by immunoblot analysis relative to control; format: cell-based; in short: as §1
[17] = target: T1, Protein cereblon/Induced myeloid leukemia cell differentiation protein Mcl-1 (Homo sapiens); experiment: Protac activity at Cereblon/MCL1 in human OPM2 cells assessed as protein abundance at 1 uM after 48 hrs by immunoblot analysis relative to control; format: cell-based; in short: as §1
[18] = target: T1, Protein cereblon/Induced myeloid leukemia cell differentiation protein Mcl-1 (Homo sapiens); experiment: Protac activity at Cereblon/MCL1 short isoform in human OPM2 cells assessed as MCL1 short isoform abundance at 250 nM after 24 hrs by immunoblot analysis relative to control; format: cell-based
[19] = target: T1, Protein cereblon/Induced myeloid leukemia cell differentiation protein Mcl-1 (Homo sapiens); experiment: Protac activity at Cereblon/MCL1 long isoform in human OPM2 cells assessed as MCL1 long isoform level at 300 nM pre-incubated for 72 hrs followed by cycloheximide addition and measured after 60 mins by immunoblot analysis (reference value: 84%); format: cell-based; in short: as §3
OPM-2 [20] = experiment: Induction of apoptosis in wild type human OPM2 cells assessed as cleaved caspase-3 at 250 nM after 24 hrs in presence of 1% FBS by immunoblot analysis (reference value: 92%); format: functional
[21] = target: T1, Protein cereblon/Induced myeloid leukemia cell differentiation protein Mcl-1 (Homo sapiens); experiment: Protac activity at Cereblon/MCL1 short isoform in wild type human OPM2 cells assessed as MCL1 short isoform abundance at 250 nM after 48 hrs by immunoblot analysis relative to control; format: cell-based; in short: as §2
[22] = target: T2, Induced myeloid leukemia cell differentiation protein Mcl-1; experiment: Binding affinity to His-tagged biotinylated human MCL1 by surface plasmon resonance method
[23] = target: T1, Protein cereblon/Induced myeloid leukemia cell differentiation protein Mcl-1 (Homo sapiens); experiment: Protac activity at Cereblon/MCL1 short isoform in human MM1S cells assessed as MCL1 short isoform level at 300 nM pre-incubated for 72 hrs followed by cycloheximide addition and measured after 30 mins by immunoblot analysis (reference value: 100%); format: cell-based; in short: as §3
[24] = target: T2, Induced myeloid leukemia cell differentiation protein Mcl-1; experiment: Induction of MCL1 short isoform degradation in CRBN-/- human OPM2 cells assessed as protein abundance at 250 nM after 48 hrs by immunoblot analysis relative to control; format: cell-based; in short: as §1
[25] = target: T1, Protein cereblon/Induced myeloid leukemia cell differentiation protein Mcl-1 (Homo sapiens); experiment: Protac activity at Cereblon/MCL1 long isoform in human OPM2 cells assessed as MCL1 long isoform level at 300 nM pre-incubated for 72 hrs followed by cycloheximide addition and measured after 120 mins by immunoblot analysis (reference value: 58%); format: cell-based; in short: as §3
[26] = target: T1, Protein cereblon/Induced myeloid leukemia cell differentiation protein Mcl-1 (Homo sapiens); experiment: Protac activity at Cereblon/MCL1 in human OPM2 cells assessed as protein abundance at 25 nM after 48 hrs by immunoblot analysis relative to control; format: cell-based; in short: as §1
[27] = target: T2, Induced myeloid leukemia cell differentiation protein Mcl-1; experiment: Induction of MCL1 long isoform degradation in CRBN-/- human OPM2 cells assessed as protein abundance at 250 nM after 48 hrs by immunoblot analysis relative to control; format: cell-based; in short: as §1

T2 sequence (Q07820 whole entry, canonical isoform): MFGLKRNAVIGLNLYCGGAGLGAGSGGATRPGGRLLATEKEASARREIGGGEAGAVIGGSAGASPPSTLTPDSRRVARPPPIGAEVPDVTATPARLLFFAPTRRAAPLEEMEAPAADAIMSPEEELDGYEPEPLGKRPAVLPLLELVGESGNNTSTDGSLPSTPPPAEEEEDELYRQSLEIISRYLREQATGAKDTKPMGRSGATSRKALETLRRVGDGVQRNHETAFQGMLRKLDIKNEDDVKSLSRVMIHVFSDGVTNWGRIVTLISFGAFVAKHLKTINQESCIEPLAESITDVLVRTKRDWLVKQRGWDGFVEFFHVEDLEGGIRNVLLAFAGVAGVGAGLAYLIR
T1 sequence (Q07820 whole entry, looked up, canonical isoform): as the sequence (Q07820 whole entry, canonical isoform) above
T1 sequence (Q96SW2 whole entry, looked up, canonical isoform): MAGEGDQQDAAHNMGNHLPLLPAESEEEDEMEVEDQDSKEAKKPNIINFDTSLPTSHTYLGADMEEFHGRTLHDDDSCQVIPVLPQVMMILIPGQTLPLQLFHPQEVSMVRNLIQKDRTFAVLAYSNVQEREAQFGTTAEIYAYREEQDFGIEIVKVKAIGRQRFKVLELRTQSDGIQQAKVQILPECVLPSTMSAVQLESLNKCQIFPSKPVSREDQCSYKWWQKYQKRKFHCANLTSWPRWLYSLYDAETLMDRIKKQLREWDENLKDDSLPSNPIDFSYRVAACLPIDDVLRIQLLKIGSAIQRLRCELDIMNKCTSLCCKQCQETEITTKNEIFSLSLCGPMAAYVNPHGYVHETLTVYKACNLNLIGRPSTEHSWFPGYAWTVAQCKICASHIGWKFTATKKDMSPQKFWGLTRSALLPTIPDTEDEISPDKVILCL

**Q.** Which Activity [1] does the source give for `Cc1nn(C)c(COc2ccc(N3CCN(S(=O)(=O)N(C)C)CC3)cc2)c1-c1cccc2c(CCCOc3cccc4ccccc34)c(C(=O)O)n(CCN3CCN(C(=O)COc4cccc5c4C(=O)N(C4CCC(=O)NC4=O)C5=O)CC3)c12` (configuration not stated) here?
**A.** Its Activity is 70%.

**Q.** What about the Activity [2] of the same compound?
**A.** The Activity was 53%.

**Q.** What about the Activity [3] of the same compound?
**A.** Its Activity is 100%.

**Q.** And the Activity [4]?
**A.** The Activity was 77%.

**Q.** And the Activity [5]?
**A.** The Activity was “Active”.

**Q.** What about the Activity [6] of the same compound?
**A.** The Activity was 90%.

**Q.** What about the Activity [7] of the same compound?
**A.** Its Activity is 20%.

**Q.** What about the Activity [8] of the same compound?
**A.** The Activity was 59%.

**Q.** And the Activity [9]?
**A.** The Activity was “Active”.

**Q.** What about the Activity [10] of the same compound?
**A.** The Activity was 34%.

**Q.** And the Activity [11]?
**A.** The Activity was 66%.

**Q.** And the Activity [12]?
**A.** Its Activity is 55%.

**Q.** And the Activity (OPM-2 [13])?
**A.** The Activity was 85%.

**Q.** What about the Activity [14] of the same compound?
**A.** Its Activity is 100%.

**Q.** What about the Activity [15] of the same compound?
**A.** The Activity was 39%.

**Q.** What about the Activity [16] of the same compound?
**A.** The Activity was 100%.

**Q.** And the Activity [17]?
**A.** The Activity was 110%.

**Q.** What about the Activity [18] of the same compound?
**A.** The Activity was 49%.

**Q.** And the Activity [19]?
**A.** Its Activity is 58%.

**Q.** And the Activity (OPM-2 [20])?
**A.** Its Activity is 197%.

**Q.** And the Activity [21]?
**A.** The Activity was 47%.

**Q.** What about the Kd [22] of the same compound?
**A.** Its Kd is 0.03 µM.

**Q.** And the Activity [23]?
**A.** The Activity was 74%.

**Q.** What about the Activity [24] of the same compound?
**A.** Its Activity is 97%.

**Q.** And the Activity [25]?
**A.** Its Activity is 24%.

**Q.** And the Activity [26]?
**A.** Its Activity is 89%.

**Q.** And the Activity [27]?
**A.** Its Activity is 85%.
